Assay outcomes deposited in PubChem BioAssay by Broad Institute.
E-sel inducer: E-selectin induction on HUVECs. HUVEC E-selectin immunofluorescence imaging; normalized: neutral wells 0, TNF-alpha wells 100. activation, % at 7.58 µM. 260,000 compounds, 0.37% hits. AID 686992;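 active means mean E-selectin-positive cell signal at least 10% of the positive control, reached in at least 60% of replicates, without over 20% cell loss; inconclusive means no rule given, readout overlaps actives, possibly toxicity-flagged; inactive means the rest, including those meeting only one limit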
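Test system: HUVEC; input: 3,000 HUVEC/well; measured by: immunofluorescence imaging; read-out: % PE-positive cells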
DENV2 CPE rescue: protects cells from dengue virus 2 cytopathic effect | DENV2-infected cells, cytopathic effect rescue, plate reader | CPE inhibition, % at 9.99 µM | 350,000 compounds, 1.7% hits | AID 651640; in the data active means CPE inhibition above about 20%, passing the limit was not always enough; inconclusive means no clear call, values can overlap the other calls; tested in BHK-21 cells;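 further: 0% = median of neutral control wells and 100% = median of positive control wells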
SIRT5 inh: blocks human SIRT5 desuccinylation of peptide; Q9NXA8; Purified SirT5, succinyl-peptide AMC, trypsin-coupled fluorescence; inhibition, % at 15 µM; 330,000 compounds, 1.1% hits; AID 652115; in the data active means inhibition above about 15%; inconclusive means no clear call, values can overlap the other calls
Target sequence (Q9NXA8 whole entry, looked up): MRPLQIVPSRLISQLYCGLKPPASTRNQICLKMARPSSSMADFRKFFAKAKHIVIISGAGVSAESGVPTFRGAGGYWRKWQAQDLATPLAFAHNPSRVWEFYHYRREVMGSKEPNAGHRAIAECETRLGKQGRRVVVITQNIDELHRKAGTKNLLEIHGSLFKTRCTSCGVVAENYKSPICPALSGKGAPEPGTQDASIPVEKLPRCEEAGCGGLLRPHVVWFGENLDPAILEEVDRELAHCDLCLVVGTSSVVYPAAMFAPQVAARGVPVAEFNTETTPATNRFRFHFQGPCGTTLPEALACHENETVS
An asterisk follows results filed as active; ? = inconclusive; . = no result given; ! = not active in a repeat. Sampled rows, rich in hits. Any-hit rate of the full collection: about 2.8%.

SMILES	E-sel inducer	DENV2 CPE rescue	SIRT5 inh
Cc1ccc(C(NC(=O)C2CCN(Cc3ccc(Oc4ccccc4)cc3)CC2)c2ccccn2)cc1 (centres undefined)	0	4	.
C[C@@H]1CN([C@H](C)CO)S(=O)(=O)c2ccc(C#CCC3CCCC3)cc2O[C@@H]1CN(C)C	0	0	-1
Cc1noc(C)c1NC(=O)N(C)C[C@@H]1OCCCC[C@@H](C)Oc2ccc(NC(=O)C3CCCCC3)cc2C(=O)N([C@H](C)CO)C[C@H]1C	0	-4	4
CCOC(=O)N1CCN(CC(O)COc2ccc(-c3ccccc3)cc2)CC1 (centres undefined)	.	-2	3
OC[C@@H]1[C@H]2c3ccccc3OC1(CO)N=C1SCc3ccccc3CN12	.	2	3
CO[C@H]1CN(C)C(=O)c2ccc(NC(=O)NC(C)C)cc2OC[C@H](C)N(CCC(F)(F)F)C[C@@H]1C	0	-5	7
COc1ccc(NC(=O)N(C)C[C@H]2Oc3c(NC(=O)c4ccc(-c5nccs5)cc4)cccc3C(=O)N([C@H](C)CO)C[C@@H]2C)cc1	0	?	3
CCC(=O)N(C)C[C@@H]1Oc2cc(C#CC3CCCCC3)ccc2S(=O)(=O)N([C@@H](C)CO)C[C@@H]1C	0	-8	3
COc1ccccc1CN1[C@H](CO)[C@@H](c2ccccc2)C12CN(C(C)=O)C2	0	12	-3
Cc1cccc(CN2C[C@]34C=C[C@@H](C[C@@H]3S2(=O)=O)O4)c1	0	48*	.
COc1ccc(OC)c(NC(=O)CSc2n[nH]c(-c3cccnc3)n2)c1	0	4	17*
S=c1nc2[nH]c3ccccc3c2n[nH]1	1	-2	0
COc1ccc([C@H]2CC(=O)C=C(c3ccc(OC(F)(F)F)cc3)C2)cc1	0	-13	.
C[C@@H]1CN([C@H](C)CO)C(=O)c2cc(-c3ccccc3F)cnc2O[C@@H]1CN(C)C(=O)CN(C)C	0	-2	-2
C[C@@H]1CN([C@H](C)CO)C(=O)c2c(c3ccccc3n2C)-c2ccccc2CO[C@@H]1CN(C)CC1CCCCC1	0	7	4
C/C=C/c1cnc2c(c1)C(=O)N([C@@H](C)CO)C[C@H](C)[C@H](CN(C)Cc1cncnc1)O2	0	37*	1
CC1CCN(S(=O)(=O)N2CCC(C(=O)N3CCC(N(C)CC4CCCO4)CC3)CC2)CC1 (centres undefined)	.	?	18*
C[C@@H]1CN([C@H](C)CO)C(=O)CCCn2nncc2CO[C@@H]1CN(C)S(=O)(=O)c1cccc(F)c1	-1	7	15*!
COCC(=O)Nc1ccc2c(c1)C(=O)N(C)[C@@H]1CC[C@H](CC(=O)NCc3ccccc3Cl)O[C@@H]1CO2	0	-6	.
O=C(C[C@@H]1C=C[C@@H](NS(=O)(=O)c2ccccc2)[C@H](CO)O1)NCc1ccccc1F	1	-4	-3
C[C@@H]1CN([C@H](C)CO)C(=O)c2cc(C#Cc3cccc(F)c3)cnc2O[C@H]1CN(C)C(=O)C1CCC1	67*	-6	8
O=C(Nc1ccn(CCCN2CCN(c3ncccn3)CC2)c(=O)n1)OCc1ccccc1	2	6	-1
C[C@@H]1CN([C@H](C)CO)C(=O)c2cccc(NC(=O)c3ccncc3)c2O[C@H]1CN(C)S(C)(=O)=O	.	12	36*
O=C(C[C@H]1CC[C@H]2[C@@H](COC[C@H](O)CN2Cc2nccs2)O1)NCc1ccc(F)cc1	0	-1	0
CC(C)NC(=O)N(C)C[C@@H]1Oc2ncc(-c3ccccc3F)cc2C(=O)N([C@@H](C)CO)C[C@H]1C	0	23*	-2
SMILES	E-sel inducer	DENV2 CPE rescue	SIRT5 inh
Cc1ccc(S(=O)(=O)N2CCOCC2)cc1C(=O)NC1CCCC1	31*	3	0
O=C(C[C@H]1C[C@@H]2c3cc(NC(=O)Nc4ccc(F)cc4)ccc3O[C@@H]2[C@@H](CO)O1)NCC(F)(F)F	6	5	-3
CCCCCSc1nnc(N)s1	.	32*	-4
COCC(=O)Nc1ccc2c(c1)OC[C@@H](C)N(Cc1ccccc1F)C[C@@H](C)[C@H](OC)CN(C)C2=O	0	-4	-1
O=C(C[C@H]1CC[C@H]2[C@@H](COC[C@H](O)CN2C(=O)c2ccncc2)O1)Nc1ccc(-c2ccccc2)cc1	0	-7	5
CCCC#Cc1ccc2c(c1)O[C@H](CN(C)C(=O)COC)[C@@H](C)CN([C@@H](C)CO)S2(=O)=O	0	-9	0
COc1ccc(CCNC(=O)CCCCC(=O)NCCc2ccc(OC)cc2)cc1	.	-2	-3
CCN(CC)C(=O)CSc1nc2c(sc(=S)n2-c2ccccc2OC)c(=O)n1-c1ccccc1	0	0	1
O=C1NC(c2ccccc2)CCO1 (centres undefined)	0	-20	.
Cc1ccc2nc(=O)c(NNc3ccccc3)cnc2c1	178*	-2	2
CC(C)NC(=O)Nc1ccc2c(c1)C(=O)N([C@H](C)CO)C[C@H](C)[C@H](CN(C)C(=O)Nc1ccc3c(c1)OCO3)O2	0	0	-5
C[C@@H]1CN([C@H](C)CO)S(=O)(=O)c2ccc(C#CC3CC3)cc2O[C@H]1CN(C)Cc1ccc(F)cc1	0	-7	16*
COc1ccc2c3c(n(C)c2c1)[C@@H](CO)N(C(=O)CN1CCOCC1)CC31CCN(C(=O)CC2CC2)CC1	0	?	.
COc1ccc(NC(=O)Nc2ccc3c(c2)C(=O)N([C@@H](C)CO)C[C@@H](C)[C@@H](CN(C)C(=O)CCCN(C)C)OCCCC[C@H](C)O3)cc1	0	-5	-6
CC(C)CC#Cc1cnc2c(c1)C(=O)N([C@@H](C)CO)C[C@@H](C)[C@@H](CN(C)C(=O)Cc1ccncc1)O2	0	28*	-2
CO[C@H]1CN(C)C(=O)c2ccc(NC(C)=O)cc2OC[C@@H](C)N(Cc2ccncc2)C[C@H]1C	1	.	.
Cc1noc(C)c1NC(=O)Nc1ccc2c(c1)C(=O)N([C@@H](C)CO)C[C@H](C)[C@@H](CN(C)C(=O)Nc1ccccc1)OCCCC[C@H](C)O2	0	-6	0
CN(C)CC(=O)N1CCCCN2[C@H](CO)[C@H](c3ccc(-c4cccnc4)cc3)[C@@H]2C1	0	22*	-1
O=C([C@H]1[C@H](CO)[C@H]2Cn3c(cccc3=O)[C@@H]1N2Cc1ccccc1)N1CCCCC1	0	0	-1
CO[C@@H]1CN(C)C(=O)c2ccc(NC(=O)C3CCOCC3)cc2OC[C@@H](C)N(C)C[C@@H]1C	2	.	.
C/C=C/c1ccc([C@@H]2[C@H](CO)N3C(=O)CN(C(=O)Nc4ccccc4F)C[C@@H]23)cc1	1	?	-1
C[C@H](CO)N1C[C@H](C)[C@@H](CN(C)Cc2ccccn2)Oc2cc(-c3cncnc3)ccc2S1(=O)=O	0	14	0
CC(C)NC(=O)Nc1ccc2c(c1)C(=O)N([C@H](C)CO)C[C@@H](C)[C@@H](CN(C)Cc1ccc(-c3ccccc3)cc1)O2	0	9	16*
CC(C)NC(=O)N1CC2(C1)[C@@H](c1ccccc1)[C@@H](CO)N2CCC(F)(F)F	0	-5	1
COc1ccc2c3c([nH]c2c1)[C@@H](CO)N(Cc1ccccn1)CC31CCN(C(C)=O)CC1	0	?	.
CCOc1ccc(/C=C2\SC(=S)N(CCC(=O)Nc3ccc(C(=O)O)cc3)C2=O)cc1	.	10	7
N#C[C@H]1[C@@H](c2ccccc2C2=CCCCC2)[C@@H](CO)N1C(=O)Nc1ccccc1F	0	1	-3
O=C(NCCCN1CCCC1=O)c1cc(-c2ccc(F)cc2)nc2ccccc12	.	0	.
